Reference: ChEMBL document CHEMBL3875169, “Synthesis, in vitro anticancer and antibacterial activities and in silico studies of new 4-substituted 1,2,3-triazole-coumarin hybrids” (Eur J Med Chem, 2016)

Legend:
[1] = Induction of apoptosis in human HepG2 cells assessed as viable cells at 2 times antiproliferative IC50 after 48 hrs by Annexin-V FITC/propidium iodide staining based fluorescence microscopic method (reference value: 94.2%); format: functional
[2] = Growth inhibition of human SW620 cells after 72 hrs by MTT assay; format: functional, cell-based; details: SW-620, 72 h
Method in brief: (§1)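 Monolayers in DMEM with 10% FBS, 2 mM L-glutamine and penicillin/streptomycin, 37 °C, 5% CO2; 5000 cells/well seeded day 0. Compounds added as five 10-fold dilutions (0.01–100 µM), DMSO ≤0.1%, for 72 h. MTT absorbance converted to percentage growth (NIH formulas); IC50 by linear regression between bracketing concentrations, highest concentration reported with ">" when not reached. Quadruplicate points, three experiments.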

[3] = Growth inhibition of human A549 cells after 72 hrs by MTT assay; format: functional, cell-based; details: A549, 72 h; method in brief: as §1
HepG2 = assay: Selectivity index, ratio of IC50 for […] cells to IC50 for human HepG2 cells; format: functional
[4] = Growth inhibition of human HepG2 cells after 72 hrs by MTT assay; format: functional, cell-based; details: HepG2, 72 h; method in brief: as §1
[5] = Growth inhibition of human CFPAC-1 cells after 72 hrs by MTT assay; format: functional, cell-based; details: CFPAC-1, 72 h; method in brief: as §1
[6] = Induction of apoptosis in human HepG2 cells assessed as early apoptotic cells at 2 times antiproliferative IC50 after 48 hrs by Annexin-V FITC/propidium iodide staining based fluorescence microscopic method (reference value: 0.6%); format: functional
[7] = Induction of apoptosis in human HepG2 cells assessed as late apoptotic cells at 2 times antiproliferative IC50 after 48 hrs by Annexin-V FITC/propidium iodide staining based fluorescence microscopic method (reference value: 0%); format: functional
[8] = Induction of apoptosis in human HepG2 cells assessed as secondary necrotic cells at 2 times antiproliferative IC50 after 48 hrs by Annexin-V FITC/propidium iodide staining based fluorescence microscopic method (reference value: 5.2%); format: functional
[9] = Growth inhibition of human HeLa cells after 72 hrs by MTT assay; format: functional, cell-based; method in brief: as §1

`O=c1cc(Cn2cc(Cn3ccc4cc(I)ccc43)nn2)c2ccc(O)cc2o1` showed an Activity [1] of 85%, an IC50 [2] of 34.3 µM and an IC50 [3] of 28.6 µM. For the same compound, the “Ratio IC50” value (HepG2) was 3, the IC50 [4] was 8.57 µM and the IC50 [5] was 29.9 µM. For the same compound, the Activity [6] was 5.8%, the Activity [7] was 9.2% and the Activity [8] was 0%. The IC50 [9] was 14.2 µM.
